Screening results from PubChem.
NR2E3 ag-1: agonists of human nuclear receptor NR2E3. Q9Y5X4. GST-NR2E3/biotin-RetCOR TR-FRET, 1536-well. inhibition of corepressor binding, % at 4.78 µM. 320,000 tested, 0.12% active. AID 2300;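 active = percent inhibition above the cutoff of mean plus 3 SD of all tested compounds, set per screening campaign, cut at about 20% in these data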;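 also: 0% = DMSO wells and 100% = biotin wells as full block of FRET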
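System: GST-tagged NR2E3 plus biotinylated RetCOR corepressor; Buffer or medium: pH 7.5 Tris-based buffer; Probe or stimulus: RetCOR corepressor, biotinylated, 7 nM; Doses: compound at 4.8 µM, single dose; Schedule: 5 h incubation at 4 °C; Technique: time-resolved FRET; Evaluation: percent inhibition of TR-FRET ratio; Replication: one well per compound, singlicate testing.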
NR1D1 modulator: Rev-erb alpha (human) modulation; Rev-erbα–FITC-DNA binding, fluorescence polarization, 90 min; AID 1259318; activity, % at 10 µM; 370,000 tested, 0.79% active;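 active = activity above about 14%, limit read from the data; passing the limit was not always enough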;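 also: 0% = DMSO wells with 35 nM protein and 100% = DMSO wells with 750 nM protein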
NR2E3 ag-2: human photoreceptor-specific nuclear receptor agonism; Q9Y5X4; CHO-S Gal4-NCOR/VP16-NR2E3 two-hybrid, luciferase; inhibition of corepressor binding, % at 3.98 µM; 360,000 tested, 0.35% active; AID 602229;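 active = inhibition above the mean of all tested compounds plus 3 SD, cut at about 70% in these data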;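 also: 0% = DMSO with NR2E3 transfected cells and 100% = cells lacking NR2E3 construct; higher means lower luciferase signal from less NR2E3 corepressor binding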
PG9 Ab binder: PG9 antibody binding by small molecule; inhibition, % at 6.7 µM; AID 624416; 360,000 tested, 0.43% active; TR-FRET gp120-PG9 antibody binding; in the data active = inhibition above about 8.5%
PG9 bind confirm: confirmation of small molecules binding HIV-1 gp120 antibody PG9 | shares compounds with PG9 Ab binder | TR-FRET PG9 antibody binding, biochemical | inhibition, % at 6.7 µM | 1,500 tested, 90% active; in the data active = inhibition above about 9%
PGV04 Ab binding: PGV04 control antibody binding, counter-screen; shares compounds with PG9 Ab binder; TR-FRET PGV04 antibody-gp120 binding, biochemical; inhibition, % at 6.7 µM; 1,500 tested, 95% active; AID 651604; in the data active = inhibition above about 9.5%
PG9 binder DR: PG9 antibody binding, dose response. shares compounds with PG9 Ab binder. TR-FRET PG9 antibody-gp120 binding inhibition. IC50, µM. 95 tested, under 10 active. AID 651848; in the data active = IC50 below about 10 µM
PGV04 binding DR: counter-screen for PG9 binders: binding to control antibody PGV04 | IC50, µM | 95 tested, 20% active | AID 651937 | TR-FRET binding to control antibody PGV04 | shares compounds with PG9 Ab binder
PG126 binding DR: binds control antibody PG126 in PG9 counter-screen | shares compounds with PG9 Ab binder | TR-FRET binding to antibody PG126, counterscreen | IC50, µM | 95 tested, 20% active
Numbers without * were called inactive; i = inactive; . = no result shown. Shown are actives, neighbours in structure and some others; about 1.4% of the full set was active somewhere. Rule as the data show it, unless noted: active = IC50 below about 9 µM; inactive = the rest.

SMILES | NR2E3 ag-1 | NR1D1 modulator | NR2E3 ag-2 | PG9 Ab binder | PG9 bind confirm | PGV04 Ab binding | others
Cc1cc(C(=O)NC2CCCc3c2cnn3-c2ccc(C)c(C)c2)no1 (centres undefined) | -2 | 1 | 20 | -1 | . | .
O=C(CCCCCn1c(=S)[nH]c2cc3c(cc2c1=O)OCO3)N1CCN(C(=O)c2ccco2)CC1 | -93 | -1 | -16 | 12* | . | .
Cc1cc(=O)n2nc(N3CCCC(C(=O)NCc4ccc(F)cc4)C3)sc2n1 (centres undefined) | -3 | 0 | -30 | -1 | . | .
COCCN(Cc1cc2cc(C)ccc2n2nnnc12)C(=S)Nc1ccc(OC)cc1 | . | -2 | -8 | 0 | . | .
O=c1c2ccccc2[nH]c(=S)n1CCc1ccccc1 | 15 | 5 | -106 | -2 | . | .
CCN(CC)CCNC(=O)c1cc(-c2ccc(Br)s2)nc2ccccc12 | 7 | 1 | 13 | 15* | 26* | 50*
CNC(=O)c1ccc(NC(=O)C2CCN(c3ncnc4sc(C)c(C)c34)CC2)cc1 | -2 | -5 | -23 | 18* | 14* | 18*
CCN(CC)S(=O)(=O)c1ccc2oc(C(=O)Nc3ccc(OC)cc3OC)c(C)c2c1 | -5 | -4 | -33 | -1 | . | .
COCCNC(=O)c1cc(-c2cccnc2)nc2ccc(Br)cc12 | 8 | -3 | -5 | 8.6* | 8 | 14*
O=[N+]([O-])c1ccc(S(=O)(=O)Nc2ccncc2)cc1 | -3 | 6 | -20 | -3 | . | .
O=C(Nc1nnc(COc2ccc(Cl)cc2)s1)c1ccco1 | 1 | -5 | -8 | 4 | . | .
O=C(c1cc(F)ccc1F)N(Cc1ccccn1)CC1CCCO1 (centres undefined) | . | -5 | . | . | . | .
O=C1c2ccccc2C(=O)C1(CO)c1ccc(OC(F)F)cc1 | -2 | 2 | -76 | -5 | . | .
COCCNC(=O)c1c[nH]c2ccc(S(=O)(=O)Nc3ccc(F)cc3F)cc2c1=O | 2 | -7 | -4 | 9.3* | 22* | 22* | PG9 binder DR=>67;PGV04 binding DR=>67;PG126 binding DR=>67
COCc1cc(C)n(CC(=O)Nc2ccc(Cl)cc2Cl)c(=O)c1C#N | 2 | -2 | 15 | 8.8* | 8 | 8 | PG9 binder DR=i;PGV04 binding DR=i;PG126 binding DR=i
Cc1ccc(CNC(=O)C2CCC(=O)N(Cc3cccc(C(F)(F)F)c3)C2)o1 (centres undefined) | -3 | 4 | -23 | 1 | . | .
Cc1nnc(SC(C)C(=O)Nc2sc3c(c2C#N)CCCC3)[nH]c1=O (centres undefined) | 2 | -1 | -3 | 0 | . | .
CCOc1ccc(-n2nnnc2SCC(=O)NC2CCCC2)cc1 | -1 | -2 | -15 | 1 | . | .
N#C/C(=C(/O)COC(=O)COc1cccc(Br)c1)c1nc2ccccc2[nH]1 | 1 | 7 | -15 | 12* | 19* | 31*
COc1ccc(/C(O)=C2/C(=O)C(=O)N(CCCN(C)C)C2c2ccc(Cl)cc2)cc1OC (centres undefined) | 2 | 2 | -15 | 13* | 23* | 30*
CCn1cnc2sc(C(=O)Nc3ccccc3OC)c(C)c2c1=O | -113 | 3 | 6 | 53* | 46* | 65*
CCn1c(-c2ccsc2)nc2c1c(=O)[nH]c(=O)n2Cc1ccccc1 | -2 | 10 | 11 | 22* | 39* | 54*
COc1ccc(OC)c(C(C(=O)NC2CCCCC2)N(C(=O)c2snc(C(N)=O)c2N)c2ccccc2OC)c1 (centres undefined) | 0 | 15 | -10 | 36* | 36* | 60*
COc1ccccc1-c1csc2ncnc(Sc3nnnn3C)c12 | 2 | 0 | -9 | 0 | . | .
COCCNC(=O)c1c[nH]c2ccc(S(=O)(=O)Nc3ccccc3F)cc2c1=O | 4 | -1 | -11 | 9.6* | 22* | 23*
COC(CNC(=O)C(C)n1nc(C)c2ccccc21)OC (centres undefined) | 0 | -2 | -6 | -1 | . | .
O=C(O)c1cc(-c2ccc(Br)s2)nc2ccccc12 | . | -6 | -93 | 17* | 25* | 68*
